The source of these data is ChEMBL document CHEMBL3872230, “Inhibition of the enzymes in the leukotriene and prostaglandin pathways in inflammation by 3-aryl isocoumarins” (Eur J Med Chem, 2016).

The source made the active and inactive calls. The calls are words filed in the database; no cut-off is given here.

For data set [1], the target named is T1, Polyunsaturated fatty acid 5-lipoxygenase (Homo sapiens, UniProt P09917).
T1 sequence (P09917 whole entry): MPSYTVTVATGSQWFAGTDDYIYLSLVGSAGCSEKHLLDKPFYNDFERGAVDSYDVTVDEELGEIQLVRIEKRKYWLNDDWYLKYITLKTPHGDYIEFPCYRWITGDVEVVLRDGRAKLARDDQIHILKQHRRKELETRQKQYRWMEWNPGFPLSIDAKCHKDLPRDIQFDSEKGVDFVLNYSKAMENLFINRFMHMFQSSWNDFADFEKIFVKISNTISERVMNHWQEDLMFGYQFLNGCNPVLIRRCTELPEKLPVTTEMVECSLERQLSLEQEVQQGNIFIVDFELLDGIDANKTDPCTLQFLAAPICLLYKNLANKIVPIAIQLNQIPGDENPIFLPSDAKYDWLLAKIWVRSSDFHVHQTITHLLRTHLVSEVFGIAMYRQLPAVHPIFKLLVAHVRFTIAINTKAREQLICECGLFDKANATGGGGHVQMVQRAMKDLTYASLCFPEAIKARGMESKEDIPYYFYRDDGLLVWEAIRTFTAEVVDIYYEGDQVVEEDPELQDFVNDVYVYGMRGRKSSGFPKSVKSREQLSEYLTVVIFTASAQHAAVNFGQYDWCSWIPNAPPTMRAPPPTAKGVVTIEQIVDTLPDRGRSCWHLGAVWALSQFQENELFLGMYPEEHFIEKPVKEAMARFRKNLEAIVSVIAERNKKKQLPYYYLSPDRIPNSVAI
Put plainly: Inhibition of human recombinant 5-LOX expressed in Escherichia coli BL21 assessed as decrease in 5-HPETE production preincubated with enzyme followed by arachidonic acid substrate addition by UV-vis spectrophotometry.

Data set [2] has as its target Prostaglandin G/H synthase 1 (Homo sapiens, UniProt P23219). Briefly: Inhibition of COX-1 (unknown origin).
For data set [3], the system named is HeLa. Put plainly: Inhibition of mPGES1 mRNA expression in human HeLa cells at 5 uM by RT-PCR method. In kind it is functional, cell-based. The essentials:
(§1)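 Real-time PCR on treated HeLa cells. mRNA levels were normalized to untreated cells and to β-actin, and significance was assessed by 2-way ANOVA.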

Data set [4] concerns the target T2, Prostaglandin E synthase/G/H synthase 2 (Homo sapiens) (UniProt P35354+O14684). Briefly: Inhibition of COX-2/mPGES1 in human HeLa cells assessed as reduction in TNF-alpha induced PGE2 production at 5 uM preincubated for 15 mins followed by arachidonic acid addition for 15 mins by ELISA. It counts as cell-based. The essentials: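 HeLa cells primed with TNF at 50 ng/ml to induce mPGES1, then exposed to compound for 15 min, then challenged with exogenous arachidonic acid for a further 15 min. PGE2 released into the culture supernatant was quantified by ELISA.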

The target of another data set is T3, Prostaglandin E synthase (Homo sapiens, UniProt O14684).
T3 sequence (O14684 whole entry): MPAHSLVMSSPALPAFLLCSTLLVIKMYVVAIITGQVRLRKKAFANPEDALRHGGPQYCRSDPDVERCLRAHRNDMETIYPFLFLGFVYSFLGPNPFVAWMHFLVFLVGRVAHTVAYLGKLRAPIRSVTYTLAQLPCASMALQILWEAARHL
Put plainly: Inhibition of mPGES1 in human A549 cells assessed as reduction in PGE2 production. In kind it is cell-based.

Data set [5] addresses T2, Prostaglandin E synthase/G/H synthase 2 (Homo sapiens). Put plainly: Inhibition of COX-2/mPGES1 in human HeLa cells assessed as reduction in TNF-alpha induced PGE2 production at 5 uM after 15 mins followed by ELISA. In kind it is cell-based. In a few lines: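 TNF-treated HeLa cells were exposed to compound for 15 min without added arachidonic acid. PGE2 released into the culture supernatant was measured by ELISA.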
For orientation: ELISA stands for enzyme-linked immunosorbent assay.

The target of data set [6] is T4, Prostaglandin E synthase (Homo sapiens) (UniProt O14684).
T4 sequence (whole entry): T3 sequence (O14684 whole entry)
Briefly: Inhibition of mPGES1 in human HeLa cells assessed as reduction in TNF-alpha induced PGE2 production at 5 uM preincubated for 2 hrs followed by TNF-alpha addition for 24 hrs by ELISA. It counts as cell-based. The essentials: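 Read-out was PGE2 released into the HeLa culture supernatant, measured with an ELISA kit.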

The subject of data set [7] is HeLa. Put plainly: Inhibition of COX-2 mRNA expression in human HeLa cells at 5 uM by RT-PCR method. In kind it is functional, cell-based. In a few lines: as §1
A short description of data set [8]: Cytotoxicity against human HeLa cells assessed as cell proliferation at 50 uM after 24 hrs by MTT assay. It counts as toxicity, cell-based. As to conditions: read-out: Activity. (Tetrazolium assays rely on reduction of a dye to a coloured formazan, in cell work by metabolically active cells.)
Data set [9] has as its target T5, Polyunsaturated fatty acid 5-lipoxygenase (Homo sapiens) (UniProt P09917).
T5 sequence (whole entry): T1 sequence (P09917 whole entry)
Put plainly: Inhibition of human recombinant 5-LOX expressed in Escherichia coli BL21 assessed as decrease in 5-HPETE production at 50 uM preincubated with enzyme followed by arachidonic acid substrate addition by UV-vis spectrophotometry.

T2 sequence (P35354 whole entry, looked up, one chain of several): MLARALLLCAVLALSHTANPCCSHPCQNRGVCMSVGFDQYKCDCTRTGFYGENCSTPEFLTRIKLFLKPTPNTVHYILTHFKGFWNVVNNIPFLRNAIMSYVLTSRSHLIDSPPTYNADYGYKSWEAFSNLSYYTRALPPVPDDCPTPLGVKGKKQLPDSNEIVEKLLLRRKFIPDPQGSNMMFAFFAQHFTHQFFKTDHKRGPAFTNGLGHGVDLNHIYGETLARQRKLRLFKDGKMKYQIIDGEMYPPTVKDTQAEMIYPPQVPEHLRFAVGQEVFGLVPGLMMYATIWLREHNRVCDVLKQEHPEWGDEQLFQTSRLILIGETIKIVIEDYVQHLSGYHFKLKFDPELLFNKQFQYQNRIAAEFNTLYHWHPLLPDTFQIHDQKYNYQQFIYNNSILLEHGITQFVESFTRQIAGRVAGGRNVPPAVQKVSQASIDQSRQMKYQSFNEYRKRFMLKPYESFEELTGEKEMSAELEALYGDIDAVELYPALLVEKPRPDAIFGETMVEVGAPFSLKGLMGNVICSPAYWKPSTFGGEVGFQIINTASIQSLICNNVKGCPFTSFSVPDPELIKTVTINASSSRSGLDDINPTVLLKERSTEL
Prostaglandin G/H synthase 1, sequence (P23219 whole entry): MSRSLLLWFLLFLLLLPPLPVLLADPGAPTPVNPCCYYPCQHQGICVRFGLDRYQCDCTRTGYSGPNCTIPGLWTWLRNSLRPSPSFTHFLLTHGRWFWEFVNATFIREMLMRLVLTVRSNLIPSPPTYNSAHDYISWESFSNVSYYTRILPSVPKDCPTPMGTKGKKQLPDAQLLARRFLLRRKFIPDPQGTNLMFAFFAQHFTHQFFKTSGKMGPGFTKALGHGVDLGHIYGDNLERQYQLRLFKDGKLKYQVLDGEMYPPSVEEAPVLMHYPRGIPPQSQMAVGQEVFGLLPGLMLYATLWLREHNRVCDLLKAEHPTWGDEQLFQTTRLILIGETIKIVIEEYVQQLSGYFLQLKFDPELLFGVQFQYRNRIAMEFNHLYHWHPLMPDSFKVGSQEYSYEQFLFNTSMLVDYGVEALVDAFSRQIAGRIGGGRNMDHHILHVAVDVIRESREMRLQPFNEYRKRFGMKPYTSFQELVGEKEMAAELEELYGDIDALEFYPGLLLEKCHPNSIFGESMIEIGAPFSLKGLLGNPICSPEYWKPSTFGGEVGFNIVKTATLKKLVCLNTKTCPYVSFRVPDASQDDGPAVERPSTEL

As for `CC1(C)Cc2c(-c3ccccc3)c(-c3ccc(Cl)cc3)c(CC(=O)O)n2C1` [LICOFELONE], the IC50 (in general, the midpoint of a concentration-inhibition curve) is 500 nM in [1] and 800 nM in [2]. For the same molecule, the inhibition result in the data set on HeLa [3] and in the data set on HeLa [7] was “Active” each time. For the same molecule, the inhibition (in general, the relative decrease from the control value, in per cent) in data set [4] came to 54.7%; in data set [5], 81%; in [6], 48%; in data set [9], 71%. Further, the EC50 – broadly, the concentration giving half of the maximal effect – at Prostaglandin E synthase is 100 nM. In addition, in data set [8], the viability at 24 h, 50 µM came out at 85%.
